Experimental data reported in ChEMBL document CHEMBL4610084, “Antibacterial and ATP Synthesis Modulating Compounds from Salvia tingitana” (2020).
In brackets after ≈: the same amount, converted by molar mass.

System: Staphylococcus capitis
Experiment: Antibacterial activity against Methicillin-resistant Staphylococcus capitis MB71 after 24 hrs by microdilution assay
Format: functional
Conditions: MB71, 24 h
Procedure, shortened: (§1)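 Broth microdilution MIC, run as in an earlier cited report. Strains are clinical isolates identified by standard methods and MALDI-TOF; E. faecalis MB19 and MB51 are Ligurian seawater isolates. Highest concentration tested was 128 μg/mL. MICs are given in μg/mL and μM, with oxacillin and vancomycin as reference antibiotics.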

SMILES | MIC [µM]
CC1=CC(=O)O[C@@H]1C/C=C(\C)CC[C@@H]1[C@@]2(C)CCC[C@@]3(C)C(=O)O[C@@H](C[C@@]1(C)O)[C@H]23 | 154 (≈ 64.1 µg/mL)

System: Staphylococcus hominis
Experiment: Antibacterial activity against Methicillin-resistant Staphylococcus hominis MB124 after 24 hrs by microdilution assay
Format: functional
Conditions: MB124, 24 h
Procedure, shortened: as §1

SMILES | MIC [µg/mL]
CC1=CC(=O)O[C@@H]1C/C=C(\C)CC[C@@H]1[C@@]2(C)CCC[C@@]3(C)C(=O)O[C@@H](C[C@@]1(C)O)[C@H]23 | > 128

System: Enterococcus gallinarum
Experiment: Antibacterial activity against Vancomycin resistant Enterococcus gallinarum MB111 after 24 hrs by microdilution assay
Format: functional
Conditions: MB111, 24 h
Procedure, shortened: as §1

SMILES | MIC [µM]
CC1=CC(=O)O[C@@H]1C/C=C(\C)CC[C@@H]1[C@@]2(C)CCC[C@@]3(C)C(=O)O[C@@H](C[C@@]1(C)O)[C@H]23 | 154 (≈ 64.1 µg/mL)

System: Enterococcus faecium
Experiment: Bacteriostatic activity against Enterococcus faecium MB152 assessed as ratio of reduction in bacterial growth by measuring order of magnitude at 4 times MIC by time kill assay
Format: functional
Conditions: not given
Procedure, shortened: (§2)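 Time-kill curves: viable cell counts of susceptible strains recorded with or without compound at 4 × MIC.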

SMILES | Ratio
CC1=CC(=O)O[C@@H]1C/C=C(\C)CC[C@@H]1[C@@]2(C)CCC[C@@]3(C)C(=O)O[C@@H](C[C@@]1(C)O)[C@H]23 | 1 - 2

System: Staphylococcus lugdunensis
Experiment: Antibacterial activity against Staphylococcus lugdunensis MB96 after 24 hrs by microdilution assay
Format: functional
Conditions: MB96, 24 h
Procedure, shortened: (§3)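 Broth microdilution MIC against clinical or seawater-isolated strains (identified by standard procedures and MALDI-TOF), with compound solutions and testing as in earlier work. MIC reported in μg/mL and μM.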

SMILES | MIC [µM]
CC1=CC(=O)O[C@@H]1C/C=C(\C)CC[C@@H]1[C@@]2(C)CCC[C@@]3(C)C(=O)O[C@@H](C[C@@]1(C)O)[C@H]23 | 308 (≈ 128 µg/mL)

System: Enterococcus faecalis
Experiment: Antibacterial activity against Vancomycin resistant Enterococcus faecalis MB1 after 24 hrs by microdilution assay
Format: functional
Conditions: MB1, 24 h
Procedure, shortened: as §1

SMILES | MIC [µM]
CC1=CC(=O)O[C@@H]1C/C=C(\C)CC[C@@H]1[C@@]2(C)CCC[C@@]3(C)C(=O)O[C@@H](C[C@@]1(C)O)[C@H]23 | 154 (≈ 64.1 µg/mL)

System: Enterococcus avium
Experiment: Antibacterial activity against Enterococcus avium MB119 after 24 hrs by microdilution assay
Format: functional
Conditions: MB119, 24 h
Procedure, shortened: as §3

SMILES | MIC [µM]
CC1=CC(=O)O[C@@H]1C/C=C(\C)CC[C@@H]1[C@@]2(C)CCC[C@@]3(C)C(=O)O[C@@H](C[C@@]1(C)O)[C@H]23 | 154 (≈ 64.1 µg/mL)

System: Staphylococcus warneri
Experiment: Antibacterial activity against Methicillin-resistant Staphylococcus warneri MB74 after 24 hrs by microdilution assay
Format: functional
Conditions: MB74, 24 h
Procedure, shortened: as §1

SMILES | MIC [µM]
CC1=CC(=O)O[C@@H]1C/C=C(\C)CC[C@@H]1[C@@]2(C)CCC[C@@]3(C)C(=O)O[C@@H](C[C@@]1(C)O)[C@H]23 | 308 (≈ 128 µg/mL)

System: Staphylococcus saprophyticus
Experiment: Antibacterial activity against Staphylococcus saprophyticus MB41 after 24 hrs by microdilution assay
Format: functional
Conditions: MB41, 24 h
Procedure, shortened: as §3

SMILES | MIC [µg/mL]
CC1=CC(=O)O[C@@H]1C/C=C(\C)CC[C@@H]1[C@@]2(C)CCC[C@@]3(C)C(=O)O[C@@H](C[C@@]1(C)O)[C@H]23 | > 128

System: Staphylococcus simulans
Experiment: Antibacterial activity against Staphylococcus simulans MB94 after 24 hrs by microdilution assay
Format: functional
Conditions: MB94, 24 h
Procedure, shortened: as §3

SMILES | MIC [µg/mL]
CC1=CC(=O)O[C@@H]1C/C=C(\C)CC[C@@H]1[C@@]2(C)CCC[C@@]3(C)C(=O)O[C@@H](C[C@@]1(C)O)[C@H]23 | > 128

System: Staphylococcus epidermidis
Experiment: Antibacterial activity against Methicillin-resistant Staphylococcus epidermidis MB169 after 24 hrs by microdilution assay
Format: functional
Conditions: MB169, 24 h
Procedure, shortened: as §1

SMILES | MIC [µg/mL]
CC1=CC(=O)O[C@@H]1C/C=C(\C)CC[C@@H]1[C@@]2(C)CCC[C@@]3(C)C(=O)O[C@@H](C[C@@]1(C)O)[C@H]23 | > 128

System: Enterococcus faecium
Experiment: Antibacterial activity against Enterococcus faecium MB2 after 24 hrs by microdilution assay
Format: functional
Conditions: MB2, 24 h
Procedure, shortened: as §3

SMILES | MIC [µg/mL]
CC1=CC(=O)O[C@@H]1C/C=C(\C)CC[C@@H]1[C@@]2(C)CCC[C@@]3(C)C(=O)O[C@@H](C[C@@]1(C)O)[C@H]23 | > 128

System: Staphylococcus aureus
Experiment: Antibacterial activity against Methicillin-resistant Staphylococcus aureus MB18 after 24 hrs by microdilution assay
Format: functional
Conditions: MB18, 24 h
Procedure, shortened: as §1

SMILES | MIC [µM]
CC1=CC(=O)O[C@@H]1C/C=C(\C)CC[C@@H]1[C@@]2(C)CCC[C@@]3(C)C(=O)O[C@@H](C[C@@]1(C)O)[C@H]23 | 308 (≈ 128 µg/mL)

System: Enterococcus durans
Experiment: Antibacterial activity against Enterococcus durans MB113 after 24 hrs by microdilution assay
Format: functional
Conditions: MB113, 24 h
Procedure, shortened: as §3

SMILES | MIC [µg/mL]
CC1=CC(=O)O[C@@H]1C/C=C(\C)CC[C@@H]1[C@@]2(C)CCC[C@@]3(C)C(=O)O[C@@H](C[C@@]1(C)O)[C@H]23 | > 128

System: Enterococcus faecalis
Experiment: Antibacterial activity against Vancomycin resistant Enterococcus faecalis MB19 after 24 hrs by microdilution assay
Format: functional
Conditions: MB19, 24 h
Procedure, shortened: as §1

SMILES | MIC [µM]
CC1=CC(=O)O[C@@H]1C/C=C(\C)CC[C@@H]1[C@@]2(C)CCC[C@@]3(C)C(=O)O[C@@H](C[C@@]1(C)O)[C@H]23 | 308 (≈ 128 µg/mL)

System: Enterococcus faecalis
Experiment: Antibacterial activity against Vancomycin resistant Enterococcus faecalis MB51 after 24 hrs by microdilution assay
Format: functional
Conditions: MB51, 24 h
Procedure, shortened: as §1

SMILES | MIC [µM]
CC1=CC(=O)O[C@@H]1C/C=C(\C)CC[C@@H]1[C@@]2(C)CCC[C@@]3(C)C(=O)O[C@@H](C[C@@]1(C)O)[C@H]23 | 154 (≈ 64.1 µg/mL)

System: Enterococcus faecium
Experiment: Antibacterial activity against Enterococcus faecium MB152 after 24 hrs by microdilution assay
Format: functional
Conditions: MB152, 24 h
Procedure, shortened: as §3

SMILES | MIC [µM]
CC1=CC(=O)O[C@@H]1C/C=C(\C)CC[C@@H]1[C@@]2(C)CCC[C@@]3(C)C(=O)O[C@@H](C[C@@]1(C)O)[C@H]23 | 308 (≈ 128 µg/mL)

Species: Bos taurus
Experiment: Modulation of ATP synthase in bovine rod outer segments assessed as inhibition of ATP production at 80 ug/ml in presence of Ap5A adenylate kinase inhibitor by luciferin/luciferase chemiluminescent method relative to control
Conditions: not given
Procedure, shortened: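 Bovine rod OS (5 μg) preincubated 5 min at 37 °C in Tris/HCl pH 7.4 with KCl, EGTA, MgCl2, 0.6 mM ouabain, 0.25 mM Ap5A, 5 mM KH2PO4, 20 mM succinate, 0.35 mM NADH and ampicillin. Synthesis started with 0.1 mM ADP and stopped with perchloric acid. ATP read by luciferin/luciferase luminescence. Samples at 80 μg/mL; 30 μM resveratrol as positive control. Triplicates, ANOVA/Bonferroni.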

SMILES | inhibition [%]
CC1=CC(=O)O[C@@H]1C/C=C(\C)CC[C@@H]1[C@@]2(C)CCC[C@@]3(C)C(=O)O[C@@H](C[C@@]1(C)O)[C@H]23 | 79

System: Enterococcus faecalis
Experiment: Antibacterial activity against Enterococcus faecalis MB76 after 24 hrs by microdilution assay
Format: functional
Conditions: MB76, 24 h
Procedure, shortened: as §1

SMILES | MIC [µM]
CC1=CC(=O)O[C@@H]1C/C=C(\C)CC[C@@H]1[C@@]2(C)CCC[C@@]3(C)C(=O)O[C@@H](C[C@@]1(C)O)[C@H]23 | 308 (≈ 128 µg/mL)

System: Enterococcus faecalis
Experiment: Bacteriostatic activity against Enterococcus faecalis MB1 assessed as ratio of reduction in bacterial growth at 4 times MIC by time kill assay
Format: functional
Conditions: not given
Procedure, shortened: as §2

SMILES | Ratio
CC1=CC(=O)O[C@@H]1C/C=C(\C)CC[C@@H]1[C@@]2(C)CCC[C@@]3(C)C(=O)O[C@@H](C[C@@]1(C)O)[C@H]23 | 1 - 2

System: Staphylococcus epidermidis
Experiment: Antibacterial activity against Methicillin-resistant Staphylococcus epidermidis MB165 after 24 hrs by microdilution assay
Format: functional
Conditions: MB165, 24 h
Procedure, shortened: as §1

SMILES | MIC [µM]
CC1=CC(=O)O[C@@H]1C/C=C(\C)CC[C@@H]1[C@@]2(C)CCC[C@@]3(C)C(=O)O[C@@H](C[C@@]1(C)O)[C@H]23 | 308 (≈ 128 µg/mL)

System: Enterococcus faecium
Experiment: Antibacterial activity against Enterococcus faecium MB3 after 24 hrs by microdilution assay
Format: functional
Conditions: MB3, 24 h
Procedure, shortened: as §3

SMILES | MIC [µM]
CC1=CC(=O)O[C@@H]1C/C=C(\C)CC[C@@H]1[C@@]2(C)CCC[C@@]3(C)C(=O)O[C@@H](C[C@@]1(C)O)[C@H]23 | 308 (≈ 128 µg/mL)

System: Staphylococcus aureus
Experiment: Antibacterial activity against Methicillin-resistant Staphylococcus aureus MB188 after 24 hrs by microdilution assay
Format: functional
Conditions: MB188, 24 h
Procedure, shortened: as §1

SMILES | MIC [µg/mL]
CC1=CC(=O)O[C@@H]1C/C=C(\C)CC[C@@H]1[C@@]2(C)CCC[C@@]3(C)C(=O)O[C@@H](C[C@@]1(C)O)[C@H]23 | > 128

System: Enterococcus casseliflavus
Experiment: Antibacterial activity against Vancomycin resistant Enterococcus casseliflavus MB159 after 24 hrs by microdilution assay
Format: functional
Conditions: MB159, 24 h
Procedure, shortened: as §1

SMILES | MIC [µM]
CC1=CC(=O)O[C@@H]1C/C=C(\C)CC[C@@H]1[C@@]2(C)CCC[C@@]3(C)C(=O)O[C@@H](C[C@@]1(C)O)[C@H]23 | 308 (≈ 128 µg/mL)

System: Staphylococcus haemolyticus
Experiment: Antibacterial activity against Methicillin-resistant Staphylococcus haemolyticus MB115 after 24 hrs by microdilution assay
Format: functional
Conditions: MB115, 24 h
Procedure, shortened: as §1

SMILES | MIC [µg/mL]
CC1=CC(=O)O[C@@H]1C/C=C(\C)CC[C@@H]1[C@@]2(C)CCC[C@@]3(C)C(=O)O[C@@H](C[C@@]1(C)O)[C@H]23 | > 128
